From ChEMBL document CHEMBL4513216, “Probing the Open Global Health Chemical Diversity Library for Multistage-Active Starting Points for Next-Generation Antimalarials” (ACS Infect Dis, 2020)

Test: Toxicity liver stage against HepG2, at 10uM
Format: cell-based
Parameters: test concentration 10 uM, cell line HepG2-A16-CD81EGFP
Settings: human, HepG2-A16-CD81EGFP cells; read-out: INHIBITION
In short: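 Uninfected HepG2-A16-CD81EGFP cells, 3 × 10^3 per well, 1536-well, plated on prespotted compound at 10 μM final, parasite-free screening media added to match infected plates; puromycin 10 μM positive, DMSO 0.5% negative; run in parallel with 48 h PbLuc assay at 37 °C, 5% CO2; viability by CellTiter-Glo luminescence, normalized to controls.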

Compound | cytotoxicity at 10 µM
CC(C)(C)CN[C@@H]1CO[C@H](CNC(=O)c2ccncc2)[C@H]1O | -2.5%
Cc1cc(C(=O)N2CCc3ncnc(-c4cnn(C)c4)c3CC2)no1 | 8.88%
Cc1nccc([C@H]2C[C@@H]3CCN(S(=O)(=O)C4CC4)C[C@H]3O2)n1 | -2.3%
COCCNC(=O)c1nc2c(s1)CCCN2c1ccc(C)nn1 | 8.33%
COCC1COCCC12CCN(C(=O)COc1ccccc1C)CC2 (stereo not given) | 2.08%
Cc1nc(N2CCCC2)nc2c1CCN(C(=O)NC(C)C)CC2 | 2.93%
Cc1nc2ncc3c(=O)n(C)ccc3n2n1 | -15.4%
O=C(Cn1cc(-c2ccccc2)ncc1=O)Nc1ccncc1 | 11%
O=C(c1cccnc1)N1CCOC(Cc2ccccc2Cl)C1 (stereo not given) | 2.12%
CCCn1cc(Cl)c(C(=O)N2C[C@@H](O)[C@H](NC(C)=O)C2)n1 | -0.255%
Cn1cc(C(=O)N2CCC(c3cc(CCO)n(C)n3)C2)cn1 (stereo not given) | -0.0959%
CC(C)c1[nH]c2ncccc2c1CN1CCC(O)CC1 | 2.57%
Cn1ccnc1CN1CCOC(Cc2ccccc2)C1 (stereo not given) | -0.479%
Cc1cncc(C2CCCN2CCO)n1 (stereo not given) | -3.14%
O=C(Cc1cccc(O)c1)NCCNc1nccc(C(F)(F)F)n1 | 7.48%
COc1ccccc1CC1CCCN(C(=O)c2nccnc2N)C1 (stereo not given) | 5.79%
CC(C)OCCC1CCCCN1S(C)(=O)=O (stereo not given) | 2.43%
CN(C)c1cccc(C(=O)Nc2cnn(CC(N)=O)c2)c1 | 3.63%
C[C@@H]1CN(Cc2ccc(-c3ccncc3)cc2F)CC(C(N)=O)O1 (stereo not given in full) | 2.4%
N#CC1(NC(=O)CN2CCc3c(ncn3C3CC3)C2)CCCC1 | 12.1%
COc1ccccc1C(=O)N(Cc1nc(C)cs1)CC1CCCO1 (stereo not given) | 0.136%
COc1ccccc1C(C)CNC(=O)c1c(C)nn(C)c1OC (stereo not given) | -11.4%
CC1CN(C)c2ccccc2CN1C(=O)c1cnsn1 (stereo not given) | 0.736%

Compound | cytotoxicity at 10 µM
CNC(=O)CN(C)c1cncc(OCc2ccccc2)n1 | 1.15%
c1ccn2c(SCC3CN=C(N4CCOCC4)S3)ncc2c1 (stereo not given) | 11.8%
O=C(c1cncc(Br)c1)N1CCCc2c(F)cc(F)cc21 | 2.81%
O=C(CN(Cc1ccco1)C1CC1)Nc1ccc(Br)cn1 | -2.65%
CN(C(=O)Cn1nc(-c2ccc(F)cc2)oc1=O)C1CCS(=O)(=O)C1 (stereo not given) | 10.7%
COc1ccccc1CN(Cc1cccnc1)Cc1nccs1 | -1.53%
c1cc(-c2cn[nH]c2)ncc1CN1CCCCC1 | -1.35%
Cc1ccc2c(c1)OC(C)(C)CC2NC(=O)C1CCN(S(C)(=O)=O)CC1 (stereo not given) | 1.93%
CC(O)c1cccc(N2CCC3(CC2)Nc2ccccc2NC3=O)n1 (stereo not given) | -10.6%
CCn1nc(C)c(CNC(=O)c2cn(CC3CCCO3)nn2)c1C (stereo not given) | -2.34%
Cc1noc(C)c1C(=O)N(C)Cc1nc(-c2ccccn2)no1 | -6.23%
COc1ccc(C(C)N(C)Cc2nc3c(cnn3C)c(=O)[nH]2)cc1 (stereo not given) | -7.42%
c1csc(-c2noc(CNC3CCc4ncnn4C3)n2)c1 (stereo not given) | -9.3%
CNc1cc2c(nn1)CCN(C(=O)C1CCCc3ccccc31)C2 (stereo not given) | -17.2%
Cc1cc(CNC(=O)N2CCCN(Cc3ccccc3)CC2)no1 | -8.26%
CN(C)C(=O)[C@]12CCCN(CC3CC3)C[C@H]1CN(c1ccccn1)C2 | 3.68%
CN(C)C(=O)COC[C@@H]1CC[C@H]2[C@H](CCN2c2ncccn2)O1 | 15.6%
Cn1cc(CN2C[C@@H]3COC[C@H](C(=O)Nc4cccnc4)[C@@H]3C2)cn1 | 9.34%
O=C(NCc1cncc2c1CCN(C1CCOC1)C2)c1ccco1 (stereo not given) | 0.797%
Cc1cnc2n1CCN(C)C21CCN(C(=O)CC(C)C)CC1 | -5.85%
Cn1cccc1C(=O)N[C@@H]1CN(CC2CC2)[C@@H]2COC[C@@H]21 | 1.66%
Cc1nc(=O)c(CC(=O)N2C[C@@H]3CC[C@H]2CN(C(=O)N(C)C)C3)c(C)[nH]1 | 7.6%
